Activity calls are given as the source filed them. No cut-off for these calls is given here. Residues, ends and D or L forms follow the SMILES beside them.

Series [1] addresses T1, C-X-C chemokine receptor type 4 (Homo sapiens, UniProt P61073). In words: Binding affinity to CXCR4 in human CCRF-CEM cell membranes assessed as signal to noise ratio in presence of 0.05 mM plerixafor by STD-NMR method. Summed up:
(§1)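 Pellet of 20 x 10^6 intact cells (CCRF-CEM, CXCR4-null CHO or CXCR4-stably transfected CHO) resuspended in 450 µL PBS pH 7.4 plus 50 µL 2H2O. Peptide added for STD, WaterLOGSY or trNOESY 1H NMR. Spectra of peptide alone and of cells alone acquired as reference. Competition run by adding plerixafor to the indicated concentration (0.010–0.100 mM in STD). STD/WaterLOGSY read as signal-to-noise ratio.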

The target of series [2] is T1, C-X-C chemokine receptor type 4. In words: Binding affinity to CXCR4 in human CCRF-CEM cell membranes by WaterLOGSY-NMR method. The method in brief:
as §1

Series [3] can be described thus: Stability in human CCRF-CEM cells up to 2 hrs by NMR spectral analysis. Type of series: ADME, cell-based.
Series [4] deals with Plasma. Briefly: Drug metabolism in human plasma assessed as [Cys-Arg-Phe-Phe-Cys]-COOH metabolite formation after 15 to 30 mins by ESI-RP-HPLC analysis. The format is ADME, cell-free. Summed up: (§2)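 Peptide in sterile water mixed with 90% human serum and incubated at 37 °C. Aliquots taken at 0, 15, 30, 60 and 120 min, precipitated with ACN/0.1% TFA and centrifuged (12 000 rpm, 15 min, 4 °C). Supernatant analysed by RP-HPLC with a 10–90% ACN (0.1% TFA) gradient over 20 min. Relative peptide level taken from A230 peak integration.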

Series [5] deals with T1, C-X-C chemokine receptor type 4. Briefly: Binding affinity to CXCR4 in human CCRF-CEM cell membranes assessed as signal to noise ratio in presence of 0.01 mM plerixafor by STD-NMR method. Summed up: as §1
For series [6] the target is unchanged. Briefly: Binding affinity to CXCR4 in human CCRF-CEM cell membranes assessed as signal to noise ratio by STD-NMR method. Summed up: as §1
Series [7] in a line: Half life in human plasma by HPLC analysis. Type of series: ADME, cell-free. Summed up: as §2
Series [8] deals with T1, C-X-C chemokine receptor type 4. In words: Binding affinity to CXCR4 in human CCRF-CEM cell membranes assessed as signal to noise ratio in presence of 0.02 mM plerixafor by STD-NMR method. The method in brief:
as §1

Series [9] has the same target. Briefly: Binding affinity to CXCR4 in human CCRF-CEM cell membranes in presence of plerixafor by WaterLOGSY-NMR method. The method in brief: as §1
Series [10] has the same target. Briefly: Binding affinity to CXCR4 in human CCRF-CEM cell membranes assessed as signal to noise ratio in presence of 0.1 mM plerixafor by STD-NMR method. Summed up:
as §1

The target is the same in series [11]. In words: Binding affinity to CXCR4 (unknown origin) expressed in CHO cell membranes assessed as signal to noise ratio by STD-NMR method. The method in brief: as §1
The target is the same in series [12]. Briefly: Antagonist activity at CXCR4 in human CCRF-CEM cells assessed as inhibition of PE-conjugated 12G5 antibody binding. The format is cell-based. The method in brief: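 CCRF-CEM cells (5 × 10^5) preincubated 30 min at 37 °C, 5% CO2 with peptide at 0.01, 0.1, 1 and 10 µM in PBS plus 0.2% BSA and 0.1% NaN3. Then labeled 30 min with PE anti-CXCR4 antibody clone 12G5. IC50 taken as concentration reducing 12G5 binding by 50%, reported as mean ± SD.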

Series [13] is filed under the species Cricetulus griseus. In words: Binding affinity to CHO cell membranes assessed as signal to noise ratio by STD-NMR method. Summed up:
as §1

In series [14] the test system is Plasma. In words: Drug level in human plasma treated with (4R,7S,10S,13S,16R)-16-((S)-2-((S)-2-amino-5-guanidinopentanamido)propanam(4R,7S,10S,13S,16R)-16-((S)-2-((S)-2-amino-5-guanidinopentanamido)propanamido)-7,10-dibenzyl-13-(3-guanidinopropyl)-6,9,12,15-tetraoxo-1,2-dithia-5,8,11,14-tetraazacycloheptadecane-4-carboxylic acid after 15 to 30 mins by ESI-RP-HPLC analysis. The format is ADME, cell-free. The method in brief: as §2

Series [15] has as its system Plasma. In words: Stability in human plasma up to 120 mins by ESI-RP-HPLC analysis. Type of series: ADME, cell-free. Particulars: 2 h. The method in brief: as §2
Series [16] is described as follows: Stability in human CCRF-CEM cells up to 6 hrs by NMR spectral analysis. Type of series: ADME, cell-based.

T1 sequence (P61073 whole entry): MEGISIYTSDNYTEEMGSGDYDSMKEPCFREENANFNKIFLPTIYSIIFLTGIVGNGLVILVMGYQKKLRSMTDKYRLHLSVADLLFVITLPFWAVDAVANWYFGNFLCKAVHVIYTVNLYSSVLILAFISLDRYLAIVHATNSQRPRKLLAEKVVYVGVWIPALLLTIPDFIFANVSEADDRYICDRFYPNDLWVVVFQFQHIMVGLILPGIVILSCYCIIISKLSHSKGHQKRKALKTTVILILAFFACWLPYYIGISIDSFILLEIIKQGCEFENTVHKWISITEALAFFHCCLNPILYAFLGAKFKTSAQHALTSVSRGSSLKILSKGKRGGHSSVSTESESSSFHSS

What is called half-life is the time in which the quantity being followed falls by half. As for `C[C@H](NC(=O)[C@@H](N)CCCNC(=N)N)C(=O)N[C@H]1CSSC[C@@H](C(=O)O)NC(=O)[C@H](Cc2ccccc2)NC(=O)[C@H](Cc2ccccc2)NC(=O)[C@H](CCCNC(=N)N)NC1=O`, the Ratio came out at 6.1 in [1]; 7.2 in series [5]; 13.3 in [6]; 6.3 in series [8]; 5.9 in series [10]. The outcome in [2] was Active. For the same molecule, the Stability entry in [3] is recorded as “Unstable”. Moreover, the Drug metabolism entry in series [4] is listed as “Metabolite_Detected”. This molecule also gave a half-life in series [7] of 22 min. Further, the outcome in [9] was inactive.

By IC50 is commonly meant the point on the concentration scale where inhibition reaches its midpoint. `C[C@H](NC(=O)[C@H](N)CCCNC(=N)N)C(=O)N[C@H]1CSSC[C@@H](C(=O)O)NC(=O)[C@H](Cc2ccccc2)NC(=O)[C@H](Cc2ccccc2)NC(=O)[C@H](CCCNC(=N)N)NC1=O`: the Ratio was determined as 9.6 in [11] and 8.2 in series [13]. Besides, the IC50 in series [12] was over 10 µM.

As to `N=C(N)NCCC[C@@H]1NC(=O)[C@@H](N)CSSC[C@@H](C(=O)O)NC(=O)[C@H](Cc2ccccc2)NC(=O)[C@H](Cc2ccccc2)NC1=O` (HELM PEPTIDE1{C.R.F.F.C}$PEPTIDE1,PEPTIDE1,1:R3-5:R3$$$V2.0), in series [14], the Drug metabolism result was “Metabolite_Detected”.

On to `C[C@@H]1NC(=O)[C@H](Cc2ccccc2)NC(=O)[C@@H](NC(=O)[C@H](CCCNC(=N)N)NC(=O)[C@@H](N)Cc2ccccc2)CSSC[C@@H](C(=O)O)NC(=O)[C@H](CCCNC(=N)N)NC1=O` (HELM PEPTIDE1{F.R.C.F.A.R.C}$PEPTIDE1,PEPTIDE1,3:R3-7:R3$$$V2.0), for which the Ratio came out at 10.2 in [11] and 11.7 in series [13]. Besides, in series [12], the IC50 was over 10 µM.

As for `C[C@H](NC(=O)C1CCN(C(=N)N)CC1)C(=O)N[C@H]1CSSC[C@@H](C(=O)O)NC(=O)[C@H](Cc2ccccc2)NC(=O)[C@H](Cc2ccccc2)NC(=O)[C@H](CCCNC(=N)N)NC1=O` (HELM PEPTIDE1{[N=C(N)N1CCC(C(=O)[*:2])CC1].A.C.R.F.F.C}$PEPTIDE1,PEPTIDE1,3:R3-7:R3$$$V2.0), the IC50 in [12] is over 10 µM.

Take `C[C@H](NC(=O)CCCNC(=N)N)C(=O)N[C@H]1CSSC[C@@H](C(=O)O)NC(=O)[C@H](Cc2ccccc2)NC(=O)[C@H](Cc2ccccc2)NC(=O)[C@H](CCCNC(=N)N)NC1=O` (HELM PEPTIDE1{[N=C(N)NCCCC(=O)[*:2]].A.C.R.F.F.C}$PEPTIDE1,PEPTIDE1,3:R3-7:R3$$$V2.0): the IC50 in series [12] is over 10 µM.

With `C[C@H](NC(=O)c1ccc(NC(=N)N)cc1)C(=O)N[C@H]1CSSC[C@@H](C(=O)O)NC(=O)[C@H](Cc2ccccc2)NC(=O)[C@H](Cc2ccccc2)NC(=O)[C@H](CCCNC(=N)N)NC1=O` (HELM PEPTIDE1{[N=C(N)Nc1ccc(C(=O)[*:2])cc1].A.C.R.F.F.C}$PEPTIDE1,PEPTIDE1,3:R3-7:R3$$$V2.0), the IC50 in series [12] was over 10 µM.

`C[C@H](NC(=O)c1cccc(NC(=N)N)c1)C(=O)N[C@H]1CSSC[C@@H](C(=O)O)NC(=O)[C@H](Cc2ccccc2)NC(=O)[C@H](Cc2ccccc2)NC(=O)[C@H](CCCNC(=N)N)NC1=O` (HELM PEPTIDE1{[N=C(N)Nc1cccc(C(=O)[*:2])c1].A.C.R.F.F.C}$PEPTIDE1,PEPTIDE1,3:R3-7:R3$$$V2.0): the values for the Ratio in series [11], in series [6] and in series [13] were 35.9, 10 and 12.5, respectively. This molecule displayed a half-life in series [7] of over 120 min. In addition, in series [12], the IC50 amounted to 3.2 µM. Moreover, the Stability result in series [15] and in series [16] was “Stable” in each case.

Turning to `CC(=O)N[C@@H](CCCNC(=N)N)C(=O)N[C@@H](C)C(=O)N[C@H]1CSSC[C@@H](C(=O)O)NC(=O)[C@H](Cc2ccccc2)NC(=O)[C@H](Cc2ccccc2)NC(=O)[C@H](CCCNC(=N)N)NC1=O` (HELM PEPTIDE1{[ac].R.A.C.R.F.F.C}$PEPTIDE1,PEPTIDE1,4:R3-8:R3$$$V2.0), in [2], the result was Active.

The values are drawn from ChEMBL document CHEMBL4020843, “Ligand-Based NMR Study of C-X-C Chemokine Receptor Type 4 (CXCR4)-Ligand Interactions on Living Cancer Cells” (J Med Chem, 2018).
